# Bioassay records: PubChem BioAssay, several laboratories
# Rows were chosen to be rich in hits. Some 1.3% of all compounds tested hit in one or more screens of this group.
# iPSC survival up: enhancers of single-cell hiPSC survival, primary screen, ATPlite luminescence; 360,000 tested, 0.044% active; AID 602274, 2012; survival enhancement, % at 20 µM; 100% = ROCK inhibitor wells, 0% = DMSO; in the data active means survival enhancement above about 18%;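 further: cells exposed to compounds for 16 hours before the ATP read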
# MT1-MMP act inh: blockers of MT1-MMP proenzyme processing, primary screen, HT1080 RFP-PRO-GFP cells, GFP/RFP fluorescence; GFP/RFP ratio change, % at 20 µM; AID 651647, 2012; GFP/RFP ratio fluorescence, overnight; percent of plate control window, DMSO zero; 360,000 tested, 0.061% active; Matrix metalloproteinase-14 (Homo sapiens), P50281;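 active means GFP/RFP ratio change of at least 30% with cell ATP level not reduced by more than half and red fluorescence within 50% of control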
#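 Assay system – RFP-PRO-GFP reporter HT1080 cells · Compound dosing – single dose of 20 µM compound, 1% DMSO final · Incubation – overnight compound exposure at 37 °C · Measure – GFP/RFP fluorescence ratio · Benchmarks – DMSO wells and RFP-L50D-GFP cells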
# SKN-1 inh: suppressors of acrylamide-induced Pgst-4::GFP reporter in worms, primary screen, SKN-1 inhibitor project, whole organism, uHTS, GFP/RFP fluorescence ratio, strain VP596; C. elegans VP596 Pgst-4::GFP/RFP ratio, 24 h; inhibition, % at 21.8 µM; 360,000 tested, 0.49% active;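 active means interference check ratio from 0.5 to 1.5 plus GFP to RFP signal ratio inhibition reaching or exceeding a fixed threshold, cut at about 30% in these data, passing the limit was not always enough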
# FAS-TE inh: FAS thioesterase domain inhibitors, primary screen, biochemical, fluorescence intensity, uHTS; 360,000 tested, 0.67% active; AID 602261, 2012; inhibition, % at 15 µM; Fatty acid synthase (Homo sapiens), P49327; recombinant FAS-TE, OMFH fluorogenic substrate, fluorescence endpoint;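 active means compounds whose normalised, plate-corrected inhibition of enzyme fluorescence in the single-dose primary screen is 50% or more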;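 further: 0% = DMSO with enzyme and 100% = substrate without enzyme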
# DAGLB inh: DAGLB lipase inhibitors, primary screen, biochemical, fluorescence, HTS. Diacylglycerol lipase-beta (Homo sapiens), Q8NCG7. HEK293T DAGLB membrane lysate, EnzChek fluorogenic substrate. inhibition, % at 5.17 µM. 340,000 tested, 0.059% active; in the data active means inhibition above about 34%;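 further: 0% = enzyme with vehicle and 100% = wells lacking enzyme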
# FAS-TE conf: FAS thioesterase domain inhibitors, confirmation, biochemical, fluorescence intensity, single concentration; recombinant FAS-TE, OMFH fluorogenic substrate; 2,300 tested, 45% active; shares compounds with FAS-TE inh; inhibition, % at 15 µM;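 active means compounds inhibiting the enzyme by at least 50% at 15 µM in any one of the replicates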;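 further: 0% = enzyme with DMSO only and 100% = wells lacking enzyme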
# Starred values were filed as active, the others as inactive; x = no result given.
SMILES,iPSC survival up,MT1-MMP act inh,SKN-1 inh,FAS-TE inh,DAGLB inh,FAS-TE conf
Cc1ccc(S(=O)(=O)N(C)C[C@@H]2OCc3ccccc3-c3c(n(C)c4ccccc34)C(=O)N([C@H](C)CO)C[C@@H]2C)cc1,0,-13,8,29,-4,x
CCc1ccc(NS(=O)(=O)c2cc3c(cc2C)n(C)c(=O)c(=O)n3C)cc1,-2,-5,11,74*,0,83*
Cc1ccc(NC(=O)COC(=O)c2ccco2)cc1S(=O)(=O)N1CCOCC1,0,5,-2,-5,2,x
O=S(=O)(c1ccc(N2CCC(c3ccc(Cl)cc3)=N2)cc1)N(CCO)CCO,2,2,1,89*,2,93*
O=C(NCC1CCOCC1)c1ccc(-c2ccc(F)c(F)c2)c2ccoc12,-1,0,10,2,x,x
Cc1ccc(OCc2nnn(CC(=O)NS(=O)(=O)c3c(C)noc3C)c2-c2ccccc2)cc1,-1,-2,1,0,x,x
Cc1ccc(NC(=O)CSc2nnc(Cc3csc(C)n3)o2)c(C)c1,0,0,-11,-6,-2,x
Cn1cnc(S(=O)(=O)N2CCCCC2c2cc(C(=O)Nc3ccc(F)c(Cl)c3)no2)c1 (centres undefined),-2,3,-5,-3,x,x
COc1ccc(CNC(=O)CC2C[C@H](C(=O)N3CCOCC3)[C@@]3(CCC4CCCC4)c4[nH]c5ccccc5c4CCN3C2=O)cc1OC (some centres undefined),-1,-17,20,77*,1,88*
Cc1ccc(-n2c(SCC(=O)O)nc3sc4c(c3c2=O)CCCC4)cc1,0,-3,-2,0,4,x
CCCCNC(=O)c1nc(-c2ccccc2)oc1-c1ccc(Cl)cc1,x,-3,21,x,x,x
CC1(C)OC(=O)C2=C(C[C@@H](C3CCCCC3)O[C@H]2c2ccc(F)cc2)O1,0,3,7,20,x,x
COc1ccc(-c2ccc(C#N)c(SCC(=O)Nc3sc4c(c3C#N)CCC4)n2)cc1,-1,-84,33,11,-1,x
CCn1cc(C(=O)NCCc2ccc(Cl)cc2)c(=O)c2cc(S(=O)(=O)N(C)C)ccc21,0,-4,-10,75*,-4,34
CCOCCCn1c(=NC(=O)c2cccs2)c(C#N)cc2c(=O)n3cccc(C)c3nc21,0,1,16,55*,-6,10
CCCCc1ccc(/C(C)=N/Nc2cc(N3CCOCC3)nc(C)n2)cc1,0,-5,-9,73*,-5,20
O=C(COC(=O)c1cc([N+](=O)[O-])ccc1NCCO)c1ccc(Cl)cc1,5,1,-3,46,1,x
CCc1nc2ccc(C(=O)N(CC)CCN(C)C)cn2c1N(C)C(=O)c1cccc(OC)c1,1,-4,7,-11,x,x
CCOC(=O)[C@]12CCCC=C1N(Cc1ccc(Cl)cc1Cl)C(=O)[C@H](CC(=O)NCc1cccc3ccccc13)C2,-1,-1,-3,19,x,x
CCOC(=O)[C@]12CCCC=C1N(Cc1ccco1)C(=O)[C@H](CC(=O)NCCC(C)C)C2,1,2,27,-5,x,x
Cc1nn(-c2ccccc2)c(Cl)c1/C=N/NC(=O)c1cccc(S(=O)(=O)N2CCCC2)c1,-1,2,-2,4,-1,x
O=[N+]([O-])c1ccc(O)c(/C=N/Nc2ncnc3c2cnn3-c2ccccc2)c1,0,-1,-20,56*,-1,28
Cn1c(SCC(=O)Nc2ncc(C(F)(F)F)cc2Cl)nnc1-c1ccc(Cl)cc1,0,2,11,81*,0,90*
CCOC(=O)C1CCN(C(=O)c2ccc3c(=O)n4nc(Nc5ccccc5OC)sc4nc3c2)CC1,-1,-1,-2,54*,0,59*
Nc1cc(=O)[nH]c(SCC(=O)Nc2ccc(S(=O)(=O)N3CCCCC3)cc2)n1,-3,2,5,-4,2,x
SMILES,iPSC survival up,MT1-MMP act inh,SKN-1 inh,FAS-TE inh,DAGLB inh,FAS-TE conf
COC(=O)[C@]1(Cc2ccccc2)N[C@H](c2ccc(-c3cccc(Cl)c3)cc2)[C@@H]2C(=O)N(C)C(=O)[C@@H]21,2,4,2,91*,-12,21
CCCS(=O)(=O)NC(=O)C1(C)CCCN(C(=O)COCc2ccccc2)C1 (centres undefined),2,2,8,-7,x,x
CCOc1ccccc1NC(=O)Cn1c(=O)oc2ccccc21,0,-5,9,1,-1,x
O=C(Nc1ccc(F)c(Cl)c1)c1cc(C2CCCCN2C(=O)c2cccs2)on1 (centres undefined),-3,-9,-10,20,x,x
CN(Cc1ccccc1)C(=O)c1ccc(NC(=O)Cc2ccc(NC(=O)C3CCN(S(=O)(=O)c4cccc([N+](=O)[O-])c4)CC3)cc2)cc1,-1,0,8,68*,0,19
Nc1ccn([C@@H]2O[C@H](CNCc3ccc(Oc4cc(-n5cccn5)ncn4)cc3)[C@@H](O)[C@H]2O)c(=O)n1,-2,1,-1,-7,2,x
COc1ccc(C(=O)COC(=O)c2cc(S(=O)(=O)N3CCCCC3)ccc2N2CCOCC2)c(OC)c1,0,-4,10,73*,-8,3
O=C(Nc1nc(-c2ccc(S(=O)(=O)N3CCCC3)cc2)cs1)c1ccco1,2,-4,-8,70*,-2,65*
COC(=O)c1ccc(CSc2nc(C(F)F)cc(C)c2C#N)o1,0,-3,6,53*,-6,43*
Cc1ccc(CN2CC(=O)N3[C@H]4c5ccccc5OC[C@@H]4[C@H](c4ccccc4)[C@]3(C)C2=O)cc1,0,-5,-6,51*,-9,32
O=[N+]([O-])c1ccc(N2CCN(S(=O)(=O)c3ccc(Cl)c(Cl)c3)CC2)cc1NCCN1CCOCC1,0,x,-20,71*,-3,10
CCOc1ncccc1C(=O)N(C)CC(=O)Nc1ccccc1SC,4,0,4,-11,1,x
O=C(CN1c2ccccc2Sc2ccccc21)N/N=C/c1ccc([N+](=O)[O-])cc1,0,x,-12,69*,-2,16
CCOC(=O)[C@H]1[C@H]2COc3ccc(OC)cc3[C@@H]2N2C(=O)c3cc(C)ccc3NC(=O)[C@@]12C,0,8,15,0,-3,x
Cc1cc(C(C)(C)C)cc(C)c1COC(=O)CN1C(=O)NC2(CCCC2)C1=O,-1,1,1,52*,-27,56*
